Measurements as given in ChEMBL document CHEMBL3046583, “Design, synthesis, and insecticidal activity of novel pyrazole derivatives containing α-hydroxymethyl-N-benzyl carboxamide, α-chloromethyl-N-benzyl carboxamide, and 4,5-dihydrooxazole moieties” (2012).
Activity calls are given as the source filed them. The calls are words filed in the database; no cut-off is given here.

Experiments:
Helicoverpa armigera [1] = assay: Stomach toxicity against third-instars Helicoverpa armigera assessed as larvicidal activity at 55 mg/kg at 25 +/- 1 degC after 3 days; type: functional
Method in brief: (§1)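 Diet-incorporation assay on third-instar larvae. Samples dissolved in acetone to the desired final concentrations; 3 mL of test solution mixed evenly into about 27 g of prepared feed, then dispensed into 24-well plates. Run in triplicate at 25 ± 1 °C. Dead/alive scoring 3 days after treatment; mortality corrected by Abbott's formula on a 0–100 scale.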

Plutella xylostella [2] = assay: Stomach toxicity against Plutella xylostella (diamondback moth) assessed as larvicidal activity at 200 mg/kg by leaf dip method; type: functional
Helicoverpa armigera [3] = assay: Stomach toxicity against third-instars Helicoverpa armigera assessed as larvicidal activity at 5.5 mg/kg at 25 +/- 1 degC after 3 days; type: functional; method in brief: as §1
Culex pipiens pallens [4] = assay: Larvicidal activity against Culex pipiens pallens (mosquito) at 0.5 mg/kg; type: functional
Tetranychus cinnabarinus [5] = assay: Acaricidal activity against Tetranychus cinnabarinus (carmine spider mite) larvae at 600 mg/kg by leaf dip method; type: functional
Tetranychus cinnabarinus [6] = assay: Acaricidal activity against Tetranychus cinnabarinus (carmine spider mite) larvae at 200 mg/kg by leaf dip method; type: functional
Helicoverpa armigera [7] = assay: Stomach toxicity against third-instars Helicoverpa armigera assessed as larvicidal activity at 22 mg/kg at 25 +/- 1 degC after 3 days; type: functional; method in brief: as §1
Culex pipiens pallens [8] = assay: Larvicidal activity against Culex pipiens pallens (mosquito) at 1 mg/kg; type: functional
Aphis craccivora [9] = assay: Larvicidal activity against Aphis craccivora (cowpea aphid) at 600 mg/kg by leaf dip method; type: functional
Helicoverpa armigera [10] = assay: Stomach toxicity against third-instars Helicoverpa armigera assessed as larvicidal activity at 110 mg/kg at 25 +/- 1 degC after 3 days; type: functional; method in brief: as §1
Tetranychus cinnabarinus [11] = assay: Acaricidal activity against Tetranychus cinnabarinus (carmine spider mite) eggs at 600 mg/kg by leaf dip method; type: functional, Egg
Aphis craccivora [12] = assay: Larvicidal activity against Aphis craccivora (cowpea aphid) at 200 mg/kg by leaf dip method; type: functional
Helicoverpa armigera [13] = assay: Stomach toxicity against third-instars Helicoverpa armigera assessed as larvicidal activity at 11 mg/kg at 25 +/- 1 degC after 3 days; type: functional; method in brief: as §1
Tetranychus cinnabarinus [14] = assay: Acaricidal activity against Tetranychus cinnabarinus (carmine spider mite) adults at 600 mg/kg by leaf dip method; type: functional
Plutella xylostella [15] = assay: Stomach toxicity against Plutella xylostella (diamondback moth) assessed as larvicidal activity at 600 mg/kg by leaf dip method; type: functional
Culex pipiens pallens [16] = assay: Larvicidal activity against Culex pipiens pallens (mosquito) at 5 mg/kg; type: functional
Culex pipiens pallens [17] = assay: Larvicidal activity against Culex pipiens pallens (mosquito) at 2 mg/kg; type: functional
Plutella xylostella [18] = assay: Antifeedant activity against Plutella xylostella (diamondback moth) at 200 to 600 mg/kg by leaf dip method; type: functional, organism-based
Tetranychus cinnabarinus [19] = assay: Acaricidal activity against Tetranychus cinnabarinus (carmine spider mite) eggs at 200 mg/kg by leaf dip method; type: functional, Egg
Tetranychus cinnabarinus [20] = assay: Acaricidal activity against Tetranychus cinnabarinus (carmine spider mite) adults at 200 mg/kg by leaf dip method; type: functional
Helicoverpa armigera [21] = assay: Stomach toxicity against third-instars Helicoverpa armigera assessed as larvicidal activity at 25 +/- 1 degC after 3 days; type: functional; method in brief: as §1

SMILES	Activity (Helicoverpa armigera [1])	Activity (Plutella xylostella [2])	Activity (Helicoverpa armigera [3])	Activity (Culex pipiens pallens [4])	Activity (Tetranychus cinnabarinus [5])	Activity (Tetranychus cinnabarinus [6])	Activity (Helicoverpa armigera [7])	Activity (Culex pipiens pallens [8])	Activity (Aphis craccivora [9])	Activity (Helicoverpa armigera [10])	Activity (Tetranychus cinnabarinus [11])	Activity (Aphis craccivora [12])	Activity (Helicoverpa armigera [13])	Activity (Tetranychus cinnabarinus [14])	Activity (Plutella xylostella [15])	Activity (Culex pipiens pallens [16])	Activity (Culex pipiens pallens [17])	Activity (Plutella xylostella [18])	Activity (Tetranychus cinnabarinus [19])	Activity (Tetranychus cinnabarinus [20])	also measured
CCc1nn(C)c(C(=O)NC(CCl)c2ccc(Oc3ccccc3)cc2)c1Cl (centres undefined)	100%	60%	40%	0%	30%	20%	100%	60%	100%	100%	20%	80%	80%	0%	90%	100%	100%	Active	0%		
CCc1nn(C)c(C2=NC(c3ccc(Cl)cc3)CO2)c1Cl (centres undefined)	100%		60%		20%	0%	100%	0%	60%	100%	40%	35%	90%	10%	0%	100%	50%		0%	0%	
CCCCCOc1ccc(C(CCl)NC(=O)c2c(Cl)c(CC)nn2C)cc1 (centres undefined)	100%	45%	10%		30%	0%	100%	0%	100%	100%	40%	45%	60%	0%	90%	100%	70%		0%		
CCc1nn(C)c(C(=O)NC(CO)c2ccc(Oc3ccccc3)cc2)c1Cl (centres undefined)	100%	20%	0%	0%	30%	0%	70%	40%	100%	100%	15%	50%	40%	0%	60%	100%	100%		0%		
CCc1cc(C(=O)NC(CCl)c2ccc(C(C)(C)C)cc2)n(C)n1 (centres undefined)	100%	15%	60%		20%	0%	100%		80%	100%	80%	65%	90%	30%	30%	60%	0%		40%	0%	LC50 (Helicoverpa armigera [21]): 3.33 mg/kg
CCc1nn(C)c(C(=O)NCc2ccc(Oc3ccc(C)cc3)cc2)c1Cl [TOLFENPYRAD]	100%	100%	70%				100%			100%			100%		100%						LC50 (Helicoverpa armigera [21]): 2.47 mg/kg
CCc1nn(C)c(C(=O)NC(CCl)c2ccc(C(C)(C)C)cc2)c1Cl (centres undefined)	100%	30%	0%	0%	30%	0%	100%	40%	100%	100%	34%	100%	20%	0%	90%	100%	100%		30%		
CCCCCOc1ccc(C2COC(c3c(Cl)c(CC)nn3C)=N2)cc1 (centres undefined)	100%	30%	30%		15%	0%	100%	0%	100%	100%	40%	90%	80%	20%	70%	100%	50%	Active	20%	15%	
CCc1nn(C)c(C2=NC(c3ccc(C(C)(C)C)cc3)CO2)c1Cl (centres undefined)	100%	30%	40%	0%	45%	30%	100%	50%	90%	100%	20%	50%	70%	30%	50%	100%	100%		0%	10%	
CCc1nn(C)c(C(=O)NC(CCl)c2ccc(Cl)cc2)c1Cl (centres undefined)	100%	60%	40%	0%	0%		100%	50%	80%	100%	10%	50%	70%	0%	70%	100%	100%	Active	0%		
CCc1cc(C2=NC(c3ccc(C(C)(C)C)cc3)CO2)n(C)n1 (centres undefined)	100%	45%			90%	80%	40%	0%	98%	100%	100%	90%	0%	100%	60%	100%	60%	Active	95%	95%	
